Assay results from ChEMBL document CHEMBL3817818, “Synthesis and evaluation of fluorescent Pam3Cys peptide conjugates” (Bioorg Med Chem Lett, 2016).
Activity calls are given as the source filed them. No cut-off for these calls is given here. Where a SMILES comes first, the peptide text is derived from it. The star is where a group is joined. Propyl(2R-PamO,3-PamO) = CCCCCCCCCCCCCCCC(=O)OC[C@H](C*)OC(=O)CCCCCCCCCCCCCCC; X1 = CCCCCCCCCCCCCCCC(=O)OC[C@@H](C*)OC(=O)CCCCCCCCCCCCCCC; Palmitoyl = CCCCCCCCCCCCCCCC(=O)*

Assays:
[1] = target: Toll-like receptor 2 (Mus musculus) (UniProt Q9QUN7); assay: Agonist activity at TLR2 in H-2b harboring B6 mouse DC assessed as cell maturation by measuring increase in IL-12 p40 production at 0.0625 to 1 uM incubated for 48 hrs by sandwich ELISA
In short: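 Supernatants were harvested and IL-12 secretion measured by ELISA. Data shown are one representative of three independent experiments.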

[2] = target: Toll-like receptor 2 (Homo sapiens) (UniProt O60603); assay: Agonist activity at human TLR2 expressed in HEK cells assessed as increase in IL-8 production at 25 to 100 nM incubated for 24 hrs by ELISA; format: cell-based; settings: HEK293
In short: (§1)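 HEK cells transfected with human TLR2 were incubated 24 h with conjugates at 100–25 nM, or with Pam₃CysSK₄ at 100 ng/mL. Receptor activation was read as IL-8 produced in the assay. Error bars are SD.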

[3] = target: Toll-like receptor 4 (Homo sapiens) (UniProt O00206); assay: Agonist activity at human TLR4 expressed in HEK cells assessed as increase in IL-8 production at 25 to 100 nM incubated for 24 hrs by ELISA; format: cell-based; settings: HEK293
[4] = Aqueous solubility of compound; format: physicochemical; settings: buffer
[5] = target: Toll-like receptor 2 (Homo sapiens) (UniProt O60603); assay: Agonist activity at human TLR2 expressed in HEK cells assessed as increase in IL-8 production at 100 ng/ml incubated for 24 hrs by ELISA; format: cell-based; settings: HEK293; in short: as §1
[6] = Drug uptake in H-2b harboring B6 mouse DC at 1 uM after 15 mins by confocal microscopic analysis; format: ADME; settings: in vitro, 0.25 h
In short: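 Dendritic cells were exposed to conjugate for 15 min. Uptake and intracellular localisation were imaged by confocal laser scanning microscopy. Images are representative of multiple cells in at least 3 experiments.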

Chain of Toll-like receptor 2 (Homo sapiens) (O60603 whole entry): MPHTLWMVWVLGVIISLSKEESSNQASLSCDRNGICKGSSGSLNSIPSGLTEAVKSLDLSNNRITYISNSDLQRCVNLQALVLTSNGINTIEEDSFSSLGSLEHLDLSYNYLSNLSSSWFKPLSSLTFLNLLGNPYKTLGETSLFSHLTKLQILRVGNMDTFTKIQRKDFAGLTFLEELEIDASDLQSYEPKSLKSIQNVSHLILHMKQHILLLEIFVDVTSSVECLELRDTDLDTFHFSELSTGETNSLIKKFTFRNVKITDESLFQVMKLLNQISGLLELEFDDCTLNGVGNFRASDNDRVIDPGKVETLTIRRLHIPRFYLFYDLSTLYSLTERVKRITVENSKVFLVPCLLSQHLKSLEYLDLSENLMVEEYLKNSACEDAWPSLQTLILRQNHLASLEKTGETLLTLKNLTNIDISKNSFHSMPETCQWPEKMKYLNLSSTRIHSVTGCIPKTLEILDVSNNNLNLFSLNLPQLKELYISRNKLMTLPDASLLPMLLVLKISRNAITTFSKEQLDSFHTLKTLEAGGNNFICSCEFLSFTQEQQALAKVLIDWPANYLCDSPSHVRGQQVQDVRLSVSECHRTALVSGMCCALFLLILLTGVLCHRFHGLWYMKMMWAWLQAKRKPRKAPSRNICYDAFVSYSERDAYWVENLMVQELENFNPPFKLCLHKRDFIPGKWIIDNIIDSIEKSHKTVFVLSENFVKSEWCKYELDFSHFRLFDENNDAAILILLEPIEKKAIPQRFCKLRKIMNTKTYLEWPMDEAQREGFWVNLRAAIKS
Chain of Toll-like receptor 4 (Homo sapiens) (O00206 whole entry): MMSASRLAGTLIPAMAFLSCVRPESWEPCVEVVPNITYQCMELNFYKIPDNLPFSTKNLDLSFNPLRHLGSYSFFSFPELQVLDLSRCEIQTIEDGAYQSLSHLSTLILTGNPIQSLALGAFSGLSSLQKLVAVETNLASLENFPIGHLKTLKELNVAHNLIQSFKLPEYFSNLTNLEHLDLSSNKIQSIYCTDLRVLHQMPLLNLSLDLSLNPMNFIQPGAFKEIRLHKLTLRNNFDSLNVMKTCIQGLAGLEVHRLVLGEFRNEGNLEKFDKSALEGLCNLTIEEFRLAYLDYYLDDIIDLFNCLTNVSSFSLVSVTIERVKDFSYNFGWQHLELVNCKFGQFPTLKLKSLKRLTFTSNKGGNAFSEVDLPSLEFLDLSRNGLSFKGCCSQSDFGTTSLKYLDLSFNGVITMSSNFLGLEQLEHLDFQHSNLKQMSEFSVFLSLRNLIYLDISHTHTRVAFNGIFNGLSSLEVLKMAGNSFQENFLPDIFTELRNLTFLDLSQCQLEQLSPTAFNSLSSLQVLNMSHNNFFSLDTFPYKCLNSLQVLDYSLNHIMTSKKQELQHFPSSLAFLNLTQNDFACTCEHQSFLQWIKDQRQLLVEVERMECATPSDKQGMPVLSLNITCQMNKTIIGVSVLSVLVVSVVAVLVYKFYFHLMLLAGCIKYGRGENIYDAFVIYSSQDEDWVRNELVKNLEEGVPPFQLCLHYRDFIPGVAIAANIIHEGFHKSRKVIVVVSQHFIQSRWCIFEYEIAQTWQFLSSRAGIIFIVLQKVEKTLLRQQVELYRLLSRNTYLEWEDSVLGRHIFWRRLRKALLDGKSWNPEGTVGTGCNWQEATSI
Chain of Toll-like receptor 2 (Mus musculus) (Q9QUN7 whole entry): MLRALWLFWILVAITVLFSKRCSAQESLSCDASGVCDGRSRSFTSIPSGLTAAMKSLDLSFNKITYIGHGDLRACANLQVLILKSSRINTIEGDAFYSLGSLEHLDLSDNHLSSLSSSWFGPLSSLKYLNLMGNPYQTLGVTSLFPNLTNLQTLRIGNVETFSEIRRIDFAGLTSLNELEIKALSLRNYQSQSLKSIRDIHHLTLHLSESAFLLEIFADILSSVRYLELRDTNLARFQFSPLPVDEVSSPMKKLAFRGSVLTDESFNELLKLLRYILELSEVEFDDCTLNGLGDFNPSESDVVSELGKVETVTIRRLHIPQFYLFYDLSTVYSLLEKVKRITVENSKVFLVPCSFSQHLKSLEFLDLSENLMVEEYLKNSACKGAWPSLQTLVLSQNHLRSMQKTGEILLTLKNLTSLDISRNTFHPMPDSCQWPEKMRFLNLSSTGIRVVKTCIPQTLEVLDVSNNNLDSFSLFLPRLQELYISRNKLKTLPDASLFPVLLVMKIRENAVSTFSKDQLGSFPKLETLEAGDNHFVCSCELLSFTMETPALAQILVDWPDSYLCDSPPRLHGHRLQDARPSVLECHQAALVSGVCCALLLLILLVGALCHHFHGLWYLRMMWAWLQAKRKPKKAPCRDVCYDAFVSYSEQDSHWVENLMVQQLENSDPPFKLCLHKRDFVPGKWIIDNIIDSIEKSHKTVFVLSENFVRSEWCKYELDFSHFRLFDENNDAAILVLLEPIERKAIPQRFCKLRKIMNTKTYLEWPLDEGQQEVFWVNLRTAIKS

Row | Compound | Activity [1] | Activity [2] | Activity [3] | solubility [4] | Activity [5] | Drug uptake [6]
1 | CCCCCCCCCCCCCCCC(=O)N[C@@H](CSC[C@@H](COC(=O)CCCCCCCCCCCCCCC)OC(=O)CCCCCCCCCCCCCCC)C(=O)N[C@@H](CO)C(=O)N[C@@H](CCCCN)C(=O)N[C@@H](CCCCN)C(=O)N[C@@H](CCCCN)C(=O)N[C@@H](CCCCN)C(=O)N[C@@H](CC(=O)O)C(=O)N[C@@H](CCC(=O)O)C(=O)N[C@H](C(=O)N[C@@H](CO)C(=O)NCC(=O)N[C@@H](CC(C)C)C(=O)N[C@@H](CCC(=O)O)C(=O)N[C@@H](CCC(N)=O)C(=O)N[C@@H](CC(C)C)C(=O)N[C@@H](CCC(=O)O)C(=O)N[C@@H](CO)C(=O)N[C@H](C(=O)N[C@H](C(=O)N[C@@H](CC(N)=O)C(=O)N[C@@H](Cc1ccccc1)C(=O)N[C@@H](CCC(=O)O)C(=O)N[C@@H](CCCCN)C(=O)N[C@@H](CC(C)C)C(=O)O)[C@@H](C)CC)[C@@H](C)CC)C(C)C (Palmitoyl-C(Propyl(2R-PamO,3-PamO))SKKKKDEVSGLEQLESIINFEKL-OH) | Active | Active | inactive | – | – | –
2 | CCCCCCCCCCCCCCCC(=O)N[C@H](CSC[C@@H](COC(=O)CCCCCCCCCCCCCCC)OC(=O)CCCCCCCCCCCCCCC)C(=O)N[C@H](CO)C(=O)N[C@H](CCCCN)C(=O)N[C@H](CCCCN)C(=O)N[C@H](CCCCN)C(=O)N[C@H](CCCCN)C(=O)N[C@H](CC(=O)O)C(=O)N[C@H](CCC(=O)O)C(=O)N[C@@H](C(=O)N[C@H](CO)C(=O)NCC(=O)N[C@H](CC(C)C)C(=O)N[C@H](CCC(=O)O)C(=O)N[C@H](CCC(N)=O)C(=O)N[C@H](CC(C)C)C(=O)N[C@H](CCC(=O)O)C(=O)N[C@H](CO)C(=O)N[C@@H](C(=O)N[C@@H](C(=O)N[C@H](CC(N)=O)C(=O)N[C@H](Cc1ccccc1)C(=O)N[C@@H](CCC(=O)O)C(=O)N[C@H](CCCCn1nnc2c1CC[C@@H]1[C@H](CC2)[C@@H]1COC(=O)NCCOCCOCCNC(=O)c1ccc(-c2c3ccc(=[N+](C)C)cc-3oc3cc(N(C)C)ccc23)c(C(=O)[O-])c1)C(=O)N[C@@H](CC(C)C)C(=O)O)[C@@H](C)CC)[C@@H](C)CC)C(C)C | inactive | – | – | Insoluble | – | –
3 | CCCCCCCCCCCCCCCC(=O)N[C@H](CSC[C@H](COC(=O)CCCCCCCCCCCCCCC)OC(=O)CCCCCCCCCCCCCCC)C(=O)N[C@H](CO)C(=O)N[C@H](CCCCN)C(=O)N[C@H](CCCCN)C(=O)N[C@H](CCCCN)C(=O)N[C@H](CCCCN)C(=O)N[C@H](CC(=O)O)C(=O)N[C@H](CCC(=O)O)C(=O)N[C@@H](C(=O)N[C@H](CO)C(=O)NCC(=O)N[C@H](CC(C)C)C(=O)N[C@H](CCC(=O)O)C(=O)N[C@H](CCC(N)=O)C(=O)N[C@H](CC(C)C)C(=O)N[C@H](CCC(=O)O)C(=O)N[C@H](CO)C(=O)N[C@@H](C(=O)N[C@@H](C(=O)N[C@H](CC(N)=O)C(=O)N[C@H](Cc1ccccc1)C(=O)N[C@@H](CCC(=O)O)C(=O)N[C@H](CCCCn1nnc2c1CC[C@@H]1[C@H](CC2)[C@@H]1COC(=O)NCCOCCOCCNC(=O)c1ccc(-c2c3ccc(=[N+](C)C)cc-3oc3cc(N(C)C)ccc23)c(C(=O)[O-])c1)C(=O)N[C@@H](CC(C)C)C(=O)O)[C@@H](C)CC)[C@@H](C)CC)C(C)C | Active | – | – | Insoluble | – | –
4 | CCCCCCCCCCCCCCCC(=O)N[C@@H](CSC[C@@H](COC(=O)CCCCCCCCCCCCCCC)OC(=O)CCCCCCCCCCCCCCC)C(=O)N[C@@H](CO)C(=O)N[C@@H](CCCCN)C(=O)N[C@@H](CCCCN)C(=O)N[C@@H](CCCCN)C(=O)N[C@@H](CCCCN)C(=O)N[C@@H](CC(=O)O)C(=O)N[C@@H](CCC(=O)O)C(=O)N[C@H](C(=O)N[C@@H](CO)C(=O)NCC(=O)N[C@@H](CC(C)C)C(=O)N[C@@H](CCC(=O)O)C(=O)N[C@@H](CCC(N)=O)C(=O)N[C@@H](CC(C)C)C(=O)N[C@@H](CCC(=O)O)C(=O)N[C@@H](CO)C(=O)N[C@H](C(=O)N[C@H](C(=O)N[C@@H](CC(N)=O)C(=O)N[C@@H](Cc1ccccc1)C(=O)N[C@H](CCC(=O)O)C(=O)N[C@@H](CCCCn1nnc2c1CC[C@H]1[C@@H](CC2)[C@H]1COC(=O)NCCOCCOCCNC(=O)CCCC[N+]1=C(/C=C/C=C/C=C2\N(C)c3ccccc3C2(C)C)C(C)(C)c2ccccc21)C(=O)N[C@H](CC(C)C)C(=O)O)[C@H](C)CC)[C@H](C)CC)C(C)C | Active | Active | inactive | – | – | –
5 | CCCCCCCCCCCCCCCC(=O)N[C@@H](CSC[C@@H](COC(=O)CCCCCCCCCCCCCCC)OC(=O)CCCCCCCCCCCCCCC)C(=O)N[C@@H](CO)C(=O)N[C@@H](CCCCN)C(=O)N[C@@H](CCCCN)C(=O)N[C@@H](CCCCN)C(=O)N[C@@H](CCCCN)C(=O)O (Palmitoyl-C(Propyl(2R-PamO,3-PamO))SKKKK-OH) | – | – | – | – | Active | –
6 | CCCCCCCCCCCCCCCC(=O)N[C@@H](CSC[C@H](COC(=O)CCCCCCCCCCCCCCC)OC(=O)CCCCCCCCCCCCCCC)C(=O)N[C@@H](CO)C(=O)N[C@@H](CCCCN)C(=O)N[C@@H](CCCCN)C(=O)N[C@@H](CCCCN)C(=O)N[C@@H](CCCCN)C(=O)N[C@@H](CC(=O)O)C(=O)N[C@@H](CCC(=O)O)C(=O)N[C@H](C(=O)N[C@@H](CO)C(=O)NCC(=O)N[C@@H](CC(C)C)C(=O)N[C@@H](CCC(=O)O)C(=O)N[C@@H](CCC(N)=O)C(=O)N[C@@H](CC(C)C)C(=O)N[C@@H](CCC(=O)O)C(=O)N[C@@H](CO)C(=O)N[C@H](C(=O)N[C@H](C(=O)N[C@@H](CC(N)=O)C(=O)N[C@@H](Cc1ccccc1)C(=O)N[C@H](CCC(=O)O)C(=O)N[C@@H](CCCCn1nnc2c1CC[C@H]1[C@@H](CC2)[C@H]1COC(=O)NCCOCCOCCNC(=O)CCCC[N+]1=C(/C=C/C=C/C=C2\N(C)c3ccccc3C2(C)C)C(C)(C)c2ccccc21)C(=O)N[C@H](CC(C)C)C(=O)O)[C@H](C)CC)[C@H](C)CC)C(C)C | inactive | inactive | inactive | – | – | –
7 | CCCCCCCCCCCCCCCC(=O)N[C@@H](CSC[C@H](COC(=O)CCCCCCCCCCCCCCC)OC(=O)CCCCCCCCCCCCCCC)C(=O)N[C@@H](CO)C(=O)N[C@@H](CCCCN)C(=O)N[C@@H](CCCCN)C(=O)N[C@@H](CCCCN)C(=O)N[C@@H](CCCCN)C(=O)N[C@@H](CC(=O)O)C(=O)N[C@@H](CCC(=O)O)C(=O)N[C@H](C(=O)N[C@@H](CO)C(=O)NCC(=O)N[C@@H](CC(C)C)C(=O)N[C@@H](CCC(=O)O)C(=O)N[C@@H](CCC(N)=O)C(=O)N[C@@H](CC(C)C)C(=O)N[C@@H](CCC(=O)O)C(=O)N[C@@H](CO)C(=O)N[C@H](C(=O)N[C@H](C(=O)N[C@@H](CC(N)=O)C(=O)N[C@@H](Cc1ccccc1)C(=O)N[C@@H](CCC(=O)O)C(=O)N[C@@H](CCCCn1nnc2c1CC[C@H]1[C@@H](CC2)[C@H]1COC(=O)NCCOCCOCCNC(=O)CCCC[N+]1=C(/C=C/C=C/C=C2\N(C)c3ccccc3C2(C)C)C(C)(C)c2ccccc21)C(=O)N[C@@H](CC(C)C)C(=O)O)[C@@H](C)CC)[C@@H](C)CC)C(C)C | – | – | – | – | – | Active
8 | CCCCCCCCCCCCCCCC(=O)N[C@@H](CSC[C@H](COC(=O)CCCCCCCCCCCCCCC)OC(=O)CCCCCCCCCCCCCCC)C(=O)N[C@@H](CO)C(=O)N[C@@H](CCCCN)C(=O)N[C@@H](CCCCN)C(=O)N[C@@H](CCCCN)C(=O)N[C@@H](CCCCN)C(=O)N[C@@H](CC(=O)O)C(=O)N[C@@H](CCC(=O)O)C(=O)N[C@H](C(=O)N[C@@H](CO)C(=O)NCC(=O)N[C@@H](CC(C)C)C(=O)N[C@@H](CCC(=O)O)C(=O)N[C@@H](CCC(N)=O)C(=O)N[C@@H](CC(C)C)C(=O)N[C@@H](CCC(=O)O)C(=O)N[C@@H](CO)C(=O)N[C@H](C(=O)N[C@H](C(=O)N[C@@H](CC(N)=O)C(=O)N[C@@H](Cc1ccccc1)C(=O)N[C@@H](CCC(=O)O)C(=O)N[C@@H](CCCCN)C(=O)N[C@@H](CC(C)C)C(=O)O)[C@@H](C)CC)[C@@H](C)CC)C(C)C (Palmitoyl-C(X1)SKKKKDEVSGLEQLESIINFEKL-OH) | inactive | inactive | inactive | – | – | –
9 | CCCCCCCCCCCCCCCC(=O)N[C@@H](CSC[C@@H](COC(=O)CCCCCCCCCCCCCCC)OC(=O)CCCCCCCCCCCCCCC)C(=O)N[C@@H](CO)C(=O)N[C@@H](CCCCN)C(=O)N[C@@H](CCCCN)C(=O)N[C@@H](CCCCN)C(=O)N[C@@H](CCCCN)C(=O)N[C@@H](CC(=O)O)C(=O)N[C@@H](CCC(=O)O)C(=O)N[C@H](C(=O)N[C@@H](CO)C(=O)NCC(=O)N[C@@H](CC(C)C)C(=O)N[C@@H](CCC(=O)O)C(=O)N[C@@H](CCC(N)=O)C(=O)N[C@@H](CC(C)C)C(=O)N[C@@H](CCC(=O)O)C(=O)N[C@@H](CO)C(=O)N[C@H](C(=O)N[C@H](C(=O)N[C@@H](CC(N)=O)C(=O)N[C@@H](Cc1ccccc1)C(=O)N[C@@H](CCC(=O)O)C(=O)N[C@@H](CCCCn1nnc2c1CC[C@H]1[C@@H](CC2)[C@H]1COC(=O)NCCOCCOCCNC(=O)CCCC[N+]1=C(/C=C/C=C/C=C2\N(C)c3ccccc3C2(C)C)C(C)(C)c2ccccc21)C(=O)N[C@@H](CC(C)C)C(=O)O)[C@@H](C)CC)[C@@H](C)CC)C(C)C | – | – | – | – | – | Active
